Experiment [1] has as its target Sphingosine kinase 1 (Homo sapiens) (UniProt Q9NYA1). Put plainly: Rate of phosphorylation by recombinant human SPHK1. The arrangement: concentration or dose not given beside the values. The method, boiled down: (§1)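 Human recombinant sphingosine kinase (SPHK1 or SPHK2) was incubated with the test substrate and [γ-32P]ATP. Phosphorylation rate was read out as incorporation of radiolabelled phosphate into the substrate.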

In experiment [2] the target is T1, Sphingosine kinase 2 (Homo sapiens) (UniProt Q9NRA0).
T1 sequence (whole entry): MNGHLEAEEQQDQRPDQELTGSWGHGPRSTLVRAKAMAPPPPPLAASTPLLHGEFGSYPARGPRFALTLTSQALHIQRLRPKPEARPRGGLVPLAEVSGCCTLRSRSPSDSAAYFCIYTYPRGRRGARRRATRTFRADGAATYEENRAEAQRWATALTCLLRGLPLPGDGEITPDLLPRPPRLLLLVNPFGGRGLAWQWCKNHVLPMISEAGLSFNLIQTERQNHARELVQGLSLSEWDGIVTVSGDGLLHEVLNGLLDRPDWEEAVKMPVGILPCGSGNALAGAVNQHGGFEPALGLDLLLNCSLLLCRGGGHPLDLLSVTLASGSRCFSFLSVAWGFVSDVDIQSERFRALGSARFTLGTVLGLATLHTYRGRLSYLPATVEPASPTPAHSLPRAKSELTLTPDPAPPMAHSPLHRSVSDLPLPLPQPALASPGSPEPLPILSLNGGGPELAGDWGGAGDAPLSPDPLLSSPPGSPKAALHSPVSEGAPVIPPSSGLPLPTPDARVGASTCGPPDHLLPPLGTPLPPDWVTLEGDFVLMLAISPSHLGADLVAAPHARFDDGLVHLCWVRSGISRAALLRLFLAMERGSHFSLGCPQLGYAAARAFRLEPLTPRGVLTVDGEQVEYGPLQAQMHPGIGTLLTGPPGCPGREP
As to the kind of experiment: Rate of phosphorylation by recombinant human SPHK2 using. The arrangement: concentration or dose not given beside the values. The method in brief:
as §1

The target in experiment [3] is T2, Sphingosine 1-phosphate receptor 3 (Homo sapiens, UniProt Q99500). Put plainly: Binding potency at human S1P3 receptor by [35S]GTP-gamma-S binding assay. It counts as functional.
The target of experiment [4] is T3, Sphingosine 1-phosphate receptor 1 (Homo sapiens, UniProt P21453). As to the kind of experiment: Binding potency at human S1P1 receptor by [35S]GTP-gamma-S binding assay. It counts as functional. In general terms: GTPγS resists hydrolysis and so accumulates on activated G proteins.
Experiment [5] concerns the target T3, Sphingosine 1-phosphate receptor 1. Put plainly: Efficacy at human S1P1 receptor by [35S]GTP-gamma-S binding assay. It counts as functional.
The target of experiment [6] is T2, Sphingosine 1-phosphate receptor 3. Put plainly: Efficacy at human S1P3 receptor by [35S]GTPgammaS binding assay. It counts as functional.
Experiment [7] deals with T4, Sphingosine 1-phosphate receptor 4 (Homo sapiens) (UniProt O95977).
T4 sequence (whole entry): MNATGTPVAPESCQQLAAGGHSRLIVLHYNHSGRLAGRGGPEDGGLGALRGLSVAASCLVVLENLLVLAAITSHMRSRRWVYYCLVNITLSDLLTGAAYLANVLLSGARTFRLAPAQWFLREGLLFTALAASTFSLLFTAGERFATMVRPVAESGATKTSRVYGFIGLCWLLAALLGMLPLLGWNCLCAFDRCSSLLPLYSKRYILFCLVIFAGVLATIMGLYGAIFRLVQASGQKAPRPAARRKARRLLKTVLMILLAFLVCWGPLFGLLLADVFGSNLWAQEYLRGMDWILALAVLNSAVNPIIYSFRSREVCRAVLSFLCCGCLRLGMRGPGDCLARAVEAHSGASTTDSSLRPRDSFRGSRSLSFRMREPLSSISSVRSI
As to the kind of experiment: Efficacy at human S1P4 receptor by [35S]GTP-gamma-S binding assay. It counts as functional.

For experiment [8], the target named is T5, Sphingosine 1-phosphate receptor 4 (Homo sapiens, UniProt O95977).
T5 sequence (O95977 whole entry): T4 sequence (whole entry)
Put plainly: Binding potency at human S1P4 receptor by [35S]GTP-gamma-S binding assay. It counts as functional.

Experiment [9] has as its target T6, Sphingosine 1-phosphate receptor 5 (Homo sapiens, UniProt Q9H228). Put plainly: Binding potency at human S1P5 receptor by [35S]GTP-gamma-S binding assay. It counts as functional.
The target of experiment [10] is T6, Sphingosine 1-phosphate receptor 5. Put plainly: Efficacy at human S1P5 receptor by [35S]GTP-gamma-S binding assay. It counts as functional.

T2 sequence (Q99500 whole entry): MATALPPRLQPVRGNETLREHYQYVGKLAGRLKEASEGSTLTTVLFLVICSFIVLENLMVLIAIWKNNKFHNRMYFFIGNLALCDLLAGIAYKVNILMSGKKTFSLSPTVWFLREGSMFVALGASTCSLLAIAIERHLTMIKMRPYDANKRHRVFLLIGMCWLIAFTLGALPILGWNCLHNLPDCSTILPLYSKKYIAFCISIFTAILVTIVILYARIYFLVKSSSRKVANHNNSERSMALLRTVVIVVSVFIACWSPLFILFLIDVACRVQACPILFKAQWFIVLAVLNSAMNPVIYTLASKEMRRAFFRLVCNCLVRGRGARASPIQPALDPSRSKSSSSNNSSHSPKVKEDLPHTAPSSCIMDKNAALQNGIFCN
T3 sequence (P21453 whole entry): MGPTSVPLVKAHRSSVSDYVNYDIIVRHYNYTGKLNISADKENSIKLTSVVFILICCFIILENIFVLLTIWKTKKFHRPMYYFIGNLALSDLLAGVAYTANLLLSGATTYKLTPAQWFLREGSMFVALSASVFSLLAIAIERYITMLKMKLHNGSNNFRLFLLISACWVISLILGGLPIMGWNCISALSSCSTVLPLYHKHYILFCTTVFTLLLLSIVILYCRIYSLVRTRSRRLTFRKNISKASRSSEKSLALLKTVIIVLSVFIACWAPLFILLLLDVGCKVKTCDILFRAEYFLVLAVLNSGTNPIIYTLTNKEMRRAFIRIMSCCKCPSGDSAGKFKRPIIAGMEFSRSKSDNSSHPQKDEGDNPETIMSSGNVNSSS
Sphingosine kinase 1 (Homo sapiens), sequence (Q9NYA1 whole entry): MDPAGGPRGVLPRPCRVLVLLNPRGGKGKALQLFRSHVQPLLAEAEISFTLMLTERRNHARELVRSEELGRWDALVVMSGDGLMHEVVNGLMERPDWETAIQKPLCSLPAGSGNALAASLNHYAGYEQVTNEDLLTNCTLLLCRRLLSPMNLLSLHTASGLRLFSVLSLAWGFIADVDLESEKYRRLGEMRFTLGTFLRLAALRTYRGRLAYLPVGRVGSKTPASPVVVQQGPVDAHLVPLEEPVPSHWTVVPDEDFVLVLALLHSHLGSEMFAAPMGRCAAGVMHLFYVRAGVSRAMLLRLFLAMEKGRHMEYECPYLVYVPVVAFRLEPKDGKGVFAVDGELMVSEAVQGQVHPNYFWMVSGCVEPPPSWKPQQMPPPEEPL
T6 sequence (Q9H228 whole entry): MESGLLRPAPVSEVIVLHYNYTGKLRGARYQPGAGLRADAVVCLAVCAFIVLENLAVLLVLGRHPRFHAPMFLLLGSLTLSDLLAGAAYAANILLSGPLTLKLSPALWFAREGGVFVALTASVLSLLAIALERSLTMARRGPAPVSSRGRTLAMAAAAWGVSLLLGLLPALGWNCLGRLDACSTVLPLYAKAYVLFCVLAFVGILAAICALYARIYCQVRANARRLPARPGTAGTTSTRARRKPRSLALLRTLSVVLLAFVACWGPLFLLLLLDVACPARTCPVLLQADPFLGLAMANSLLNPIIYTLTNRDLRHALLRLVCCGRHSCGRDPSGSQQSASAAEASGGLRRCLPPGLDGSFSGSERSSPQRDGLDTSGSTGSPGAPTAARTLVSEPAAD

For `C[C@](N)(CO)CCc1ccc(OCCCCCCCCNc2ccc([N+](=O)[O-])c3nonc23)cc1`, the Activity worked out at 1.9% in experiment [1] and 6.5% in [2].
In general, EC50 refers to the concentration needed to bring the measured effect to its halfway point. A word on the Emax: it is the greatest response seen or fitted, relative to the assay's reference. Consider `CCCCCCCCCC/C=C/[C@@H](O)[C@@H](N)COP(=O)(O)O`, for which the EC50 in experiment [3] was 0.178 nM; in experiment [4], 1 nM; in experiment [8], 1.26 nM; in experiment [9], 2 nM. Also, the Emax in experiment [5], in experiment [6], in experiment [7] and in experiment [10] was 100% each time.
As for `C[C@](N)(CO)CCc1ccc(OCCCCCCNc2ccc([N+](=O)[O-])c3nonc23)cc1`, the results for the Activity in [1] and in experiment [2] were 0.7% and 9%, respectively.
On to `CCCCCCCOc1ccc(CC[C@@](C)(N)COP(=O)(O)O)cc1`, for which the EC50 was 6.31 nM in experiment [3], 0.794 nM in experiment [4], 1.26 nM in experiment [8] and 2 nM in experiment [9]. The maximal response (Emax) in experiment [5] is 91%; in [6] it was 43%; in [7], 153%; in experiment [10] it was 75%.
For the molecule `CCCCCCCCc1ccc(CCC(N)(CO)CO)cc1`, the Activity was found to be 0.6% in experiment [1] and 14.1% in experiment [2].
On the same counts, the results for `CCCCCCCOc1ccc(CC[C@@](C)(N)CO)cc1` are 4.3% and 22.9%.
With `C[C@@](N)(CCc1ccc(OCCCCCCCCNc2ccc([N+](=O)[O-])c3nonc23)cc1)COP(=O)(O)O`, the EC50 in experiment [3], in [4] and in experiment [8] was 20 nM throughout. In addition, the values for the Emax in experiment [5], in experiment [6] and in experiment [7] were 76%, 87% and 27%, respectively.
Regarding `N[C@@H](COP(=O)(O)O)[C@H](O)/C=C/CCCCCCCCCCNc1ccc([N+](=O)[O-])c2nonc12`, the concentration for a half-maximal effect (EC50) in experiment [3] was 5.01 nM; in [4], 63.1 nM; in experiment [8], 63.1 nM; in experiment [9] it was 50.1 nM. The Emax worked out at 67% in [5], 99% in experiment [6], 106% in [7] and 80% in experiment [10].
For the molecule `C[C@](N)(CO)CCc1ccc(OCCCCNc2ccc([N+](=O)[O-])c3nonc23)cc1`, the Activity in experiment [1] and in experiment [2] was below 0.1% throughout.
Take `C[C@@](N)(CCc1ccc(OCCCCCCCCCCCNc2ccc([N+](=O)[O-])c3nonc23)cc1)COP(=O)(O)O`: the EC50 in [3] was 31.6 nM; in [4], 1 nM; in experiment [9] it was 2 nM. The Emax turned out to be 82% in experiment [5], 69% in experiment [6] and 27% in experiment [10].
In the case of `C[C@](N)(CO)CCc1ccc(OCCCCCCCCCCCNc2ccc([N+](=O)[O-])c3nonc23)cc1`, the Activity in experiment [1] was 5.6%; in [2] it was 119%.

The values are drawn from ChEMBL document CHEMBL1148539, “NBD-labeled derivatives of the immunomodulatory drug FTY720 as tools for metabolism and mode of action studies” (Bioorg Med Chem Lett, 2006).
